Source: ChEMBL document CHEMBL1143463, “Potential antitumor agents: flavones and their derivatives from Linaria reflexa Desf” (Bioorg Med Chem Lett, 2005)

Columns and labels:
ACHN = assay: In vitro inhibitory concentration against renal adenocarcinoma cell line (ACHN) in the presence of taxol; format: functional, cell-based; conditions: Homo sapiens
Outline: (§1)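 Cell lines grown in RPMI 1640 with 10% FBS, 1% L-glutamine and 1% penicillin/streptomycin at 37 °C in 5% CO2. Seeded at 2–5 × 10^4 cells/well and left 24 h, then exposed 48 h to serial dilutions at final 0.25–50 (DMSO vehicle), six replicates. Cells fixed with cold TCA, stained with SRB, and read at 564 nm. IC50 taken from % inhibition curves, three experiments, mean ± SD.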

HepG2 = assay: In vitro inhibitory concentration against human hepatocellular carcinoma HepG-2 cells in the presence of vinblastine sulfate salt; format: functional, cell-based
Outline: (§2)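 Cultured in DMEM with 10% FBS, 1% L-glutamine and 1% penicillin/streptomycin at 37 °C in 5% CO2. After 24 h attachment at 2–5 × 10^4 cells/well, cells were treated 48 h with serial dilutions at final 0.25–50 in DMSO-containing medium, six replicates. Survival measured by SRB staining of TCA-fixed cells at 564 nm against untreated control. IC50 from dose–response curves; three experiments, mean ± SD.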

Caco-2 = assay: In vitro inhibitory concentration against human colorectal adenocarcinoma Caco-2 cells in the presence of vinblastine sulfate salt; format: functional, cell-based; outline: as §2
COR-L23 = assay: In vitro inhibitory concentration against human carcinoma COR-L23 cells in the presence of vinblastine sulfate salt; format: functional, cell-based; outline: as §1
MRC5 = assay: In vitro inhibitory concentration against human fetal lung MRC-5 cell line in the presence of vinblastine sulfate salt; format: functional, cell-based; outline: as §2
[1] = In vitro inhibitory concentration against human amelanotic melanoma cell line (C32) in the presence of vinblastine sulfate salt; format: functional; outline: as §1

Row | SMILES | IC50 (ACHN) [µM] | IC50 (HepG2) [µM] | IC50 (Caco-2) [µM] | IC50 (COR-L23) [µM] | IC50 (MRC5) [µM] | IC50 [1] [µM]
1 | COc1ccc(-c2cc(=O)c3c(O)c(OC)c(O[C@@H]4OC(CO[C@@H]5OC(C)[C@H](O)[C@H](OC(C)=O)C5O)[C@@H](O)[C@H](O)C4O)cc3o2)cc1 (some centres undefined) | 16.9 | 10.9 | 14 | 10.4 | > 75.3 | 21.5
2 | C[C@]12O[C@H]1[C@@H](O)[C@]1(O)C=CO[C@@H](O[C@@H]3O[C@H](CO)[C@@H](O)[C@H](O)[C@H]3O)[C@@H]12 [ANTIRRHINOSIDE] | > 138 | > 138 | > 138 | > 138 | > 138 | > 138
3 | COc1ccc(-c2cc(=O)c3c(O)c(OC)c(O[C@@H]4OC(CO[C@@H]5OC(C)[C@H](O)[C@H](O)C5OC(C)=O)[C@@H](O)[C@H](O)C4O)cc3o2)cc1 (some centres undefined) [ISOLINARIIN A] | 14 | 16.4 | 8.54 | 6.68 | > 75.3 | 11.8
4 | COc1ccc(-c2cc(=O)c3c(O)c(OC)c(O)cc3o2)cc1 [PECTOLINARIGENIN] | – | – | – | – | > 159 | 7.02
5 | COc1ccc(-c2cc(=O)c3c(O)c(OC)c(O[C@@H]4O[C@H](CO[C@@H]5O[C@@H](C)[C@H](O)[C@@H](O)[C@H]5O)[C@@H](O)[C@H](O)[C@H]4O)cc3o2)cc1 [PECTOLINARIN] | – | 14.1 | – | – | > 80.3 | 7.17
6 | COc1ccc(-c2cc(=O)c3c(O)c(OC)c(O[C@@H]4OC(CO[C@@H]5OC(C)[C@H](OC(C)=O)[C@H](O)C5O)[C@@H](O)C(O)[C@@H]4O)cc3o2)cc1 (some centres undefined) | 11.2 | 23.2 | 8.01 | 5.17 | > 75.3 | 12.6
